{"source": "ChEMBL document CHEMBL2311307", "about": "“Polymethoxyflavones as agents that prevent formation of cataract: nobiletin congeners show potent growth inhibitory effects in human lens epithelial cells” (Bioorg Med Chem Lett, 2013)", "key": {"[1]": {"assay": "Growth inhibition of human SRA 01/04 cells at 32 uM after 4 days by Alamar blue assay", "type": "functional", "settings": "96 h, read-out: GI", "method_in_brief": "(§1)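 SRA01/04 human lens epithelial cells grown in DMEM with 20% heat-inactivated FBS plus penicillin/streptomycin/neomycin, 37 °C, 5% CO₂. Seeded at 3 × 10³ cells/well and treated in DMEM with varied flavonoid concentrations for up to 4 days. Alamar Blue added for the final 2 h, fluorescence read at ex 530/em 590 nm. Inhibition taken from the day 4 minus day 0 fluorescence change, treated versus control. n = 4, mean ± SD.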"}, "[2]": {"assay": "Growth inhibition of human SRA 01/04 cells at 64 uM after 4 days by Alamar blue assay", "type": "functional", "settings": "96 h, read-out: GI", "method_in_brief": "as §1"}, "Homo sapiens [3]": {"species_on_record": "Homo sapiens", "assay": "Growth inhibition of human SRA 01/04 cells after 4 days by Alamar blue assay", "type": "functional", "method_in_brief": "as §1"}, "Homo sapiens [4]": {"species_on_record": "Homo sapiens", "assay": "Growth inhibition of human SRA 01/04 cells assessed as reduction in PCNA expression at 64 uM after 4 days by Western blot analysis", "type": "functional", "method_in_brief": "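SRA01/04 cells plated at 2 × 10⁵ cells/dish, then harvested and lysed in RIPA buffer (pH 7.5 Tris–HCl, with orthovanadate, PMSF and protease inhibitors). 7 µg protein run on 12.5% SDS-PAGE and transferred to PVDF. Probed overnight at 4 °C with mouse anti-PCNA or anti-β-actin, then alkaline phosphatase secondary for 1 h at room temperature. Bands developed with BCIP/NBT.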"}, "[5]": {"assay": "[…] human SRA 01/04 cells assessed as inhibition of PMA-induced proMMP9 expression after 24 hrs by gelatin zymographic analysis", "type": "functional, cell-based"}}, "note": "The source made the active and inactive calls. No cut-off for these calls is given here."}
{"smiles": "COc1cccc(-c2cc(=O)c3c(OC)c(OC)c(OC)c(OC)c3o2)c1", "values": [{"measurement": "inhibition of growth at 32 µM", "setting": "[1]", "result": 42, "unit": "%"}]}
{"smiles": "COc1c(OC)c(OC)c2c(=O)cc(-c3ccccc3O)oc2c1OC", "values": [{"measurement": "inhibition of growth at 32 µM", "setting": "[1]", "result": 4.2, "unit": "%"}]}
{"smiles": "COc1cc(OC)cc(-c2cc(=O)c3c(OC)c(OC)c(OC)c(OC)c3o2)c1", "values": [{"measurement": "inhibition of growth at 32 µM", "setting": "[1]", "result": 59.9, "unit": "%"}]}
{"smiles": "COc1ccc(-c2cc(=O)c3c(OC)c(OC)c(OC)c(OC)c3o2)cc1OC", "note": "[NOBILETIN]", "values": [{"measurement": "inhibition of growth at 64 µM", "setting": "[2]", "result": 80, "unit": "%"}, {"measurement": "growth inhibition (GI)", "setting": "Homo sapiens [3]", "result": "Dose-dependent effect"}, {"measurement": "inhibition of growth at 32 µM", "setting": "[1]", "result": 47.4, "unit": "%"}, {"measurement": "growth inhibition (GI)", "setting": "Homo sapiens [4]", "result": "Active"}]}
{"smiles": "COc1c(OC)c(O)c2c(=O)cc(-c3ccccc3O)oc2c1OC", "values": [{"measurement": "IC50", "setting": "[5]", "result": "> 64", "unit": "µM"}, {"measurement": "inhibition of growth at 32 µM", "setting": "[1]", "result": 30.7, "unit": "%"}]}
{"smiles": "COc1cc(-c2cc(=O)c3c(OC)c(OC)c(OC)c(OC)c3o2)ccc1O", "values": [{"measurement": "inhibition of growth at 32 µM", "setting": "[1]", "result": 30.7, "unit": "%"}]}
{"smiles": "COc1c(OC)c(OC)c2c(=O)cc(-c3cc(O)cc(O)c3)oc2c1OC", "values": [{"measurement": "inhibition of growth at 32 µM", "setting": "[1]", "result": 11.5, "unit": "%"}]}
{"smiles": "COc1ccccc1-c1cc(=O)c2c(OC)c(OC)c(OC)c(OC)c2o1", "values": [{"measurement": "inhibition of growth at 32 µM", "setting": "[1]", "result": 23.3, "unit": "%"}]}
{"smiles": "COc1c(OC)c(OC)c2c(=O)cc(-c3cccc(O)c3)oc2c1OC", "values": [{"measurement": "inhibition of growth at 32 µM", "setting": "[1]", "result": 18.3, "unit": "%"}]}
{"smiles": "COc1c(OC)c(OC)c2c(=O)cc(-c3ccc(O)c(O)c3)oc2c1OC", "values": [{"measurement": "inhibition of growth at 32 µM", "setting": "[1]", "result": 26.5, "unit": "%"}]}
{"smiles": "COc1c(OC)c(O)c2c(=O)cc(-c3ccc(O)cc3)oc2c1OC", "note": "[XANTHOMICROL]", "values": [{"measurement": "inhibition of growth at 32 µM", "setting": "[1]", "result": 42.3, "unit": "%"}]}
{"smiles": "COc1c(OC)c(OC)c2c(=O)cc(-c3c(O)cccc3O)oc2c1OC", "values": [{"measurement": "IC50", "setting": "[5]", "result": 55, "unit": "µM"}, {"measurement": "inhibition of growth at 32 µM", "setting": "[1]", "result": 5.1, "unit": "%"}]}
{"smiles": "COc1c(OC)c(OC)c2c(=O)cc(-c3ccc(O)cc3)oc2c1OC", "values": [{"measurement": "inhibition of growth at 32 µM", "setting": "[1]", "result": 32, "unit": "%"}]}
{"smiles": "COc1cccc(OC)c1-c1cc(=O)c2c(OC)c(OC)c(OC)c(OC)c2o1", "values": [{"measurement": "IC50", "setting": "[5]", "result": "> 64", "unit": "µM"}, {"measurement": "inhibition of growth at 32 µM", "setting": "[1]", "result": 75.9, "unit": "%"}]}
{"smiles": "COc1ccc(-c2cc(=O)c3c(O)c(OC)c(OC)c(OC)c3o2)cc1OC", "note": "[5-DEMETHYLNOBILETIN]", "values": [{"measurement": "inhibition of growth at 32 µM", "setting": "[1]", "result": 17.2, "unit": "%"}]}
{"smiles": "COc1cc(-c2cc(=O)c3c(O)c(OC)c(OC)c(OC)c3o2)ccc1O", "values": [{"measurement": "inhibition of growth at 32 µM", "setting": "[1]", "result": 64.1, "unit": "%"}]}
{"smiles": "COc1ccc(-c2cc(=O)c3c(OC)c(OC)c(OC)c(OC)c3o2)cc1", "note": "[TANGERETIN]", "values": [{"measurement": "inhibition of growth at 32 µM", "setting": "[1]", "result": 75.9, "unit": "%"}]}
